According to ChEMBL document CHEMBL1122586, “Cytochrome P-455 nm complex formation in the metabolism of phenylalkylamines. 8. Stereoselectivity in metabolic intermediary complex formation with a series of chiral 2-substituted 1-phenyl-2-aminoethanes” (J Med Chem, 1984):

What was measured:
[1] = Apparent Michaelis-Menten constant (Km (app)) for the metabolic intermediary complex formation was reported.; format: ADME; settings: read-out: Km app
Outline: (§1)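 Liver microsomes from male Sprague-Dawley rats (200–240 g) pretreated with phenobarbital ip (three daily injections of 80, then 40 mg/kg on day 4), isolated by gel filtration. Incubation at 25 °C, 1 mg/mL protein, 50 mM potassium phosphate pH 7.5, 10 mM MgCl2, with substrate. Started by NADPH. ΔA455–490 per μmol P-450 versus time read by difference spectroscopy. Vmax(obsd) and Km(app) come from linear plots over a defined substrate range.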

[2] = Compound was tested for the maximal velocity of metabolic intermediary complex formation; format: ADME; outline: as §1

Row | SMILES | Km [1] | Vmax [2]
1 | CCC[C@H](N)Cc1ccccc1.Cl | 32 µM | 9.1
2 | CCCC[C@H](N)Cc1ccccc1.Cl | 21 µM | 10.5
3 | CCC[C@@H](N)Cc1ccccc1.Cl | 28 µM | 5.1
4 | C[C@@H](N)Cc1ccccc1.Cl | ~270 µM | ~ 1.5
5 | CCCC[C@@H](N)Cc1ccccc1.Cl | 16 µM | 5.7
6 | C[C@H](N)Cc1ccccc1.Cl | ~280 µM | ~ 1.6
7 | CCC(N)Cc1ccccc1.Cl (stereo unspecified) | 30 µM | 4
8 | CC[C@@H](N)Cc1ccccc1.Cl | 23 µM | 3.2
